Reference: ChEMBL document CHEMBL4219214, “Callyspongiamides A and B, sterol O-acyltransferase inhibitors, from the Indonesian marine sponge Callyspongia sp” (Bioorg Med Chem Lett, 2018)

Assays:
Chlorocebus aethiops [1] = organism: Chlorocebus aethiops; experiment: Selectivity index, ratio of IC50 for African green monkey SOAT1 isolated from CHO cell microsomes to IC50 for African green monkey SOAT2 isolated from CHO cell microsomes
Procedure, shortened: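 Microsomes were made by homogenizing SOAT1- or SOAT2-CHO cells in sucrose/KCl/KH2PO4/EDTA buffer (pH 7.2) and pelleting at 100,000 × g, 1 h, 4 °C. They were incubated with fatty-acid-free BSA and compound in methanol, and the reaction was started with [1-14C]oleoyl-CoA for 5 min at 37 °C. It was stopped with CHCl3:MeOH 2:1, and [14C]CE was measured by TLC radioimaging. Values are mean ± SD, n = 3. SI = log(IC50 SOAT1/IC50 SOAT2).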

Chlorocebus aethiops [2] = organism: Chlorocebus aethiops; experiment: Selectivity index, ratio of IC50 for African green monkey SOAT1 expressed in CHO cells to IC50 for African green monkey SOAT2 expressed in CHO cells; assay type: cell-based
Procedure, shortened: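 Monolayers of SOAT1- or SOAT2-CHO cells (≥80% confluent, overnight recovery) got CH3OH compound stocks (0–1 mg/mL) plus [14C]oleic acid (1 nmol, 1.85 kBq) for 6 h at 37 °C. Cells were SDS-lysed and Bligh–Dyer extracted, and [14C]CE was quantified by TLC radioimaging as percent of control. IC50s came from triplicate experiments, mean ± SD. SI = log(IC50 SOAT1/IC50 SOAT2).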

CHO [3] = experiment: Effect on cell morphology in CHO cells expressing African green monkey SOAT1 up to 21 to 23 uM; assay type: ADME, cell-based, Cricetulus griseus; settings: chinese hamster
CHO [4] = experiment: Effect on phospholipid synthesis in CHO cells expressing African green monkey SOAT2 up to 21 to 23 uM; assay type: ADME, cell-based, Cricetulus griseus; settings: chinese hamster
Procedure, shortened: (§1)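 SOAT1- or SOAT2-expressing CHO cells were grown in Ham's F-12 with MEM vitamins, geneticin (300 μg/mL) and 10% heat-inactivated FBS at 37 °C, 5% CO2. Cells were seeded at 1.25 × 10⁵/well, recovered overnight, and used at ≥80% confluence. Compound stocks in CH3OH (0–1 mg/mL) were added with [14C]oleic acid (1 nmol) for 6 h. Lipids were Bligh–Dyer extracted, and [14C]PL was resolved by TLC and imaged.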

CHO [5] = experiment: Effect on phospholipid synthesis in CHO cells expressing African green monkey SOAT1 up to 21 to 23 uM; assay type: ADME, cell-based, Cricetulus griseus; settings: chinese hamster; procedure, shortened: as §1
[6] = biological target: T1, Sterol O-acyltransferase 1 (Chlorocebus aethiops, UniProt O77760); experiment: Inhibition of African green monkey SOAT1 isolated from CHO cell microsomes assessed as decrease in [14C]CE synthesis from [1-14C]oleoyl-CoA after 5 mins
T1 sequence (O77760 whole entry): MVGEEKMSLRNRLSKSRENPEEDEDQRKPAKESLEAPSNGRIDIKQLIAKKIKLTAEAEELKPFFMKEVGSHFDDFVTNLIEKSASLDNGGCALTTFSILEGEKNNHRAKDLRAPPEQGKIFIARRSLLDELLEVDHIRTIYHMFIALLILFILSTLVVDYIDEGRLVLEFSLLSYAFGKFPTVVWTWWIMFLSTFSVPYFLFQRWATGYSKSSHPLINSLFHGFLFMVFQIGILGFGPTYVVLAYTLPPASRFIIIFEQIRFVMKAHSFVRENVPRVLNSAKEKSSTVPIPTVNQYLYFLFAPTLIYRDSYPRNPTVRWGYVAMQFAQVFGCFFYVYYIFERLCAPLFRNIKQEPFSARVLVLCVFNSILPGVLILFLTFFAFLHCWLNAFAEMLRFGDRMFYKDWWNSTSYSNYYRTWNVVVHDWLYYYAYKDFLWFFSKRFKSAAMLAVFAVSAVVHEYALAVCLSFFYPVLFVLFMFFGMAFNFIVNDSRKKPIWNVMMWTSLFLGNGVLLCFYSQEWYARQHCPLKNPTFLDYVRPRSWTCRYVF

[7] = biological target: T2, Sterol O-acyltransferase 2 (Chlorocebus aethiops, UniProt O77759); experiment: Inhibition of African green monkey SOAT2 expressed in CHO cells assessed as decrease in [14C]CE synthesis from [14C]oleic acid after 6 hrs; assay type: cell-based
T2 sequence (O77759 whole entry): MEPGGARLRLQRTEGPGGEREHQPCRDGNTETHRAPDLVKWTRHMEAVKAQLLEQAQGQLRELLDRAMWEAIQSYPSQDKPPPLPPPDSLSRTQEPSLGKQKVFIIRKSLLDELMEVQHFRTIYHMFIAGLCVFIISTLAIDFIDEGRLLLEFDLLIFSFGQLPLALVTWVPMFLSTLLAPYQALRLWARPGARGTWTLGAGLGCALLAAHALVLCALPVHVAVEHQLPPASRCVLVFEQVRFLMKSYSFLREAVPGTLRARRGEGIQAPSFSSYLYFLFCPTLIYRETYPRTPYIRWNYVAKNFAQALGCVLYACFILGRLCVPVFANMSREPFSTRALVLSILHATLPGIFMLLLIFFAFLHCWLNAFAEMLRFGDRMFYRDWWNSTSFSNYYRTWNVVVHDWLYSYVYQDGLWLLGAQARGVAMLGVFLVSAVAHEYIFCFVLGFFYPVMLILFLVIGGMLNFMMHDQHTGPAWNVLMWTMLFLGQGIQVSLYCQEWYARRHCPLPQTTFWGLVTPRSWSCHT

CHO [8] = experiment: Effect on cell morphology in CHO cells expressing African green monkey SOAT2 up to 21 to 23 uM; assay type: ADME, cell-based, Cricetulus griseus; settings: chinese hamster
[9] = biological target: T2, Sterol O-acyltransferase 2; experiment: Inhibition of African green monkey SOAT2 isolated from CHO cell microsomes assessed as decrease in [14C]CE synthesis from [1-14C]oleoyl-CoA after 5 mins
[10] = biological target: T1, Sterol O-acyltransferase 1; experiment: Inhibition of African green monkey SOAT1 expressed in CHO cells assessed as decrease in [14C]CE synthesis from [14C]oleic acid after 6 hrs; assay type: cell-based

SMILES | -log(RatioIC50) (Chlorocebus aethiops [1]) | -log(RatioIC50) (Chlorocebus aethiops [2]) | Activity (CHO [3]) | Activity (CHO [4]) | Activity (CHO [5]) | IC50 [6] [nM] | IC50 [7] [nM] | Activity (CHO [8]) | IC50 [9] [nM] | IC50 [10] [nM] | log(RatioIC50) (Chlorocebus aethiops [2])
CCC(=O)[C@H](C[C@H](C)C(Cl)(Cl)Cl)NC(=O)[C@H](C[C@H](C)C(Cl)(Cl)Cl)N(C)C | 0.57 | 0.56 | Non-Toxic | Non-Toxic | Non-Toxic | 230 | 2800 | Non-Toxic | 860 | 780 | 
C[C@@H](C[C@H]1C(=O)N(C)[C@@H](C[C@H](C)C(Cl)(Cl)Cl)C(=O)N1C)C(Cl)(Cl)Cl | 0.4 |  | Non-Toxic | Non-Toxic | Non-Toxic | 2100 | 4200 | Non-Toxic | 5300 | 5200 | 0.092
CCC(=O)[C@H](C[C@H](C)C(Cl)(Cl)Cl)NC(=O)/C=C/[C@H](C)C(Cl)(Cl)Cl | 0.51 | 0.3 | Non-Toxic | Non-Toxic | Non-Toxic | 1000 | 2400 | Non-Toxic | 3200 | 1200 | 
